High-throughput results deposited in PubChem BioAssay by Johns Hopkins Ion Channel Center.
KCNQ1 block – blocks the human KCNQ1 potassium channel; P51787; CHO-K1 KCNQ1, FluxOR thallium flux fluorescence; stronger effect = higher value; B-score at 10 µM; 310,000 tested, 1.3% active; AID 2642;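 active = compounds whose thallium flux B-score, printed positive for inhibition, exceeds three library SD while starting fluorescence stays within three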;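 also: channel opened by potassium depolarization with thallium stimulus after 20 min compound exposure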
KCNQ1 act – human KCNQ1 channel potentiation or activation; B-score at 10 µM; 310,000 tested, 0.35% active; P51787; CHO-K1 KCNQ1, thallium flux FluxOR fluorescence; stronger effect = higher value; AID 2648;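 active = fluorescence ratio B-score, a plate-corrected score, at least three library SD, with initial intensity B-score within 5 SD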
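Assay system: stable KCNQ1 CHO-K1 line; medium: assay buffer, equal DMSO in all wells; timing: 90 min dye loading and 20 min compound exposure, both at room temperature; technique: kinetic FluxOR thallium fluorescence, 10-s 1-Hz baseline, 110-s post-stimulus read; read-out basis: B score of baseline-normalized fluorescence ratio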
KCNK3 block – human KCNK3 channel inhibition, primary screen; O14649; CHO-KCNK3 thallium flux, FluxOR fluorescence; stronger effect = lower value; B-score at 10 µM; 340,000 tested, 0.84% active;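 active = B-score under library mean minus 4 SD, starting fluorescence ratio at most library mean plus 5 SD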;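 also: more negative B-score means stronger inhibition of thallium flux through KCNK3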
Kir21 block – inhibitors of mouse Kir2.1 inward-rectifier potassium channel; HEK293-Kir2.1, FluxOR thallium flux fluorescence; stronger effect = lower value; P35561; AID 1672; 310,000 tested, 0.85% active; B-score at 10 µM;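 active = fluorescence ratio B-score at or below minus 3 SD of library scores, with starting-brightness B-score within 2 SD, cut at about -4.2 in these data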;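 also: channel flux triggered by added potassium and thallium sulfate stimulus; B-score of peak minus minimum fluorescence over baseline after thallium stimulus; more negative B-score means stronger Kir2.1 block with less thallium influx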
KCNK9 block – human KCNK9 channel inhibition | B-score at 10 µM | Q9NPC2 | AID 488922 | 310,000 tested, 1.2% active | HEK293 KCNK9, FluxOR thallium flux fluorescence; stronger effect = lower value;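 active = ratio B-score over 3 SD below the library mean, with starting fluorescence within 5 SD of its mean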;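 also: negative B-score means less thallium flux so channel inhibition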
Target sequence (Q9NPC2 whole entry, looked up): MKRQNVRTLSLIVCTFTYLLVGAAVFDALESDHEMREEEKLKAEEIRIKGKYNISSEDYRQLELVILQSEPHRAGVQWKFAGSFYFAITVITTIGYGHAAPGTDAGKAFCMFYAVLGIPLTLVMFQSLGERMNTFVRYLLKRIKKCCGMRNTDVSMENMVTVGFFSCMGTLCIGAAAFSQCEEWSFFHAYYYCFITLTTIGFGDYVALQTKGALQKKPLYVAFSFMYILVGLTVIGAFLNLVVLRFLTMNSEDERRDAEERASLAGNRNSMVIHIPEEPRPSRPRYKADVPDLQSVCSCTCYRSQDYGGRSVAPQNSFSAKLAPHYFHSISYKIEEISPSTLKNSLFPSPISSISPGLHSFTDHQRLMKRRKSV
hERG protect – hERG (human) protection from proarrhythmic block; AID 1511; activation (rescue from dofetilide block), less the hit threshold, % at 10 µM; CHO-hERG, FluxOR thallium flux, dofetilide IC70 present; Q12809; 310,000 tested, 0.51% active;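 active = activation above the mean of controls blocked by dofetilide plus 5 SD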;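 also: thallium influx through hERG after potassium depolarization seen as dye fluorescence rise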
Starred values were filed as active, the others as inactive; i = inactive; nt = no result given. A selection: hits, their analogues and other compounds. The true share with any hit is near 3.7%.

SMILES	KCNQ1 block	KCNQ1 act	KCNK3 block	Kir21 block	KCNK9 block	hERG protect
Oc1ccccc1-c1nc2c3ccccc3c3ccccc3c2[nH]1	6*	i	i	0.23	i	-3.1
CCCn1c(NC(=O)CCS(=O)(=O)c2ccc(C)cc2)nc2ccccc21	i	i	i	-0.52	i	-16.5
O=S(=O)(Cc1ncc(C(F)(F)F)cc1Cl)c1ccccc1	i	i	i	0.29	i	-6.4
Cc1ccc(C(=O)c2no[n+]([O-])c2C(=O)c2ccc(C)cc2)cc1	i	i	i	-7.89*	i	-26.1
N#Cc1c(-c2ccccc2Cl)cc(-c2ccccc2)nc1Br	9*	i	i	1.97	i	-16.2
Cc1ccc(Cl)cc1N1CCN(C(=O)C2(S(=O)(=O)c3ccc(Cl)cc3)CC2)CC1	6*	i	i	1.34	i	-11.2
O=C1C=CC(=Nc2ccc3c(c2)Cc2ccccc2-3)O1	nt	nt	i	nt	nt	nt
O=C(c1ccc(S(=O)(=O)N2CCCC2)cc1)N1CCN(c2ccccc2)CC1	i	i	i	1.07	i	-8.4
Cc1cc(Cl)ccc1OCC(=O)NNC(=O)C1CCCO1 (stereo not drawn)	i	26*	i	-2.16	i	-4.8
CC(C(=O)N1CCc2ccccc21)N1CCN(S(=O)(=O)c2ccc(C(F)(F)F)cc2)CC1 (stereo not drawn)	nt	nt	i	nt	nt	nt
Cc1ccc([C@@H]2[C@@H]3C(=O)N(c4ccccc4)C(=O)[C@@H]3[C@]3(C)C(=O)N(CC4CC4)CC(=O)N23)o1	i	i	i	1.26	i	-6.1
O=C(NC(=S)Nc1ccc(Br)c(Cl)c1)C1CC1	i	i	i	0.51	i	-8.7
COc1ccc(NC(=O)COc2ccc(N(C)S(=O)(=O)c3ccc(Cl)cc3)cc2)cc1OC	10*	i	i	2.2	i	-22.8
Fc1ccccc1CNCCC(Cc1ccccc1)c1ccc2c(c1)OCO2 (stereo not drawn)	i	i	i	-8.73*	i	-20.9
O=C(COc1ccc(Cl)cc1)NC1CC1	i	i	i	0	i	0.5
C=CCn1c(=O)c(C(=O)NCc2ccc(Cl)cc2)c(O)c2ccccc21	7*	i	i	-0.97	i	-9.3
Cc1ccc(/C=C/C(=O)c2ccccc(=O)c2O)c(C)c1	i	19*	i	-1.16	i	25.6*
CCn1c(C)cc(C(=O)CSc2nnc(-c3ccco3)o2)c1C	nt	nt	i	nt	nt	nt
S=C1N(c2ccccc2)C(c2ccccc2)N2CCCN12 (stereo not drawn)	i	8*	i	0.12	i	-7.0
CCCc1cc(=O)[nH]c(SCC(=O)NC(=O)c2ccccc2)n1	i	i	i	0.12	i	-9.0
Cc1ccccc1S(=O)(=O)Cc1ccc(C(=O)NCCCN2CCCC(C)C2)o1 (stereo not drawn)	i	i	i	-2.53	i	-1.6
O=C(O)CCC(=O)N1CCc2cc(S(=O)(=O)NCc3ccc(Cl)cc3)ccc21	i	i	i	-0.92	i	-8.8
CCCCN(CC)C(=O)c1cc2cc3ccc(OC)cc3nc2o1	i	i	i	2.96	-6.74*	-10.5
CC1=C/C(=C(\c2cc(C)c(O)c(Br)c2)c2ccccc2S(=O)(=O)O)C=C(Br)C1=O	i	i	i	-0.3	i	-3.3
COc1cc(NC(=O)c2csc(-c3ccncc3)n2)cc(C(=O)Nc2cccc(C(F)(F)F)c2)c1	11*	i	i	0.51	i	-26.4
O=C1ON=C(c2ccccc2)/C1=C/c1ccc(O)c(O)c1	i	i	i	-5.22*	i	-15.7
COc1ccccc1CNC(=O)CN(C)Cc1ccc(SC)cc1	i	i	i	-5.41*	i	-12.9
Cc1ccccc1NC(=O)c1nn(C)c2c1CS(=O)(=O)c1ccccc1-2	i	i	i	1.39	i	-7.6
c1csc(C2Nc3ccccc3-c3nc4ccccc4n32)c1 (stereo not drawn)	i	i	i	-4.48*	i	-14.2
